# Experimental data from different studies.
# FLT3 K663Q: Receptor-type tyrosine-protein kinase FLT3 (FLT3, Homo sapiens, UniProt P36888, K663Q)
# FLT3 F691L/ITD: Receptor-type tyrosine-protein kinase FLT3 (FLT3, Homo sapiens, UniProt P36888, F691L/ITD)
# FLT3 R834Q: Receptor-type tyrosine-protein kinase FLT3 (FLT3, Homo sapiens, UniProt P36888, R834Q)
# FLT3 D835H: Receptor-type tyrosine-protein kinase FLT3 (FLT3, Homo sapiens, UniProt P36888, D835H)
# FLT3 N841I: Receptor-type tyrosine-protein kinase FLT3 (FLT3, Homo sapiens, UniProt P36888, N841I)
# FLT3: Receptor-type tyrosine-protein kinase FLT3 (FLT3, Homo sapiens, UniProt P36888)
# FLT3 autoinhibited: Receptor-type tyrosine-protein kinase FLT3, autoinhibited (FLT3, Homo sapiens, UniProt P36888)
# FLT3 D835Y: Receptor-type tyrosine-protein kinase FLT3 (FLT3, Homo sapiens, UniProt P36888, D835Y)
# FLT3 D835V/ITD: Receptor-type tyrosine-protein kinase FLT3 (FLT3, Homo sapiens, UniProt P36888, D835V/ITD)
SMILES,target,read-out,method,concentration,remaining binding
Nc1ncc2c(n1)-c1c([nH]c3ccc(C#CC4CC4)cc13)CCCC2,FLT3 K663Q,binding,competition with immobilised ligand,1 µM,77%
Cc1cnc(Nc2ccc(C(=O)N3CCC(N4CCCC4)CC3)cc2)nc1-c1cc2ccccc2s1,FLT3 F691L/ITD,binding,competition with immobilised ligand,1 µM,18%
F[C@@H]1CCN(c2nccc(-c3cnn4ncccc34)n2)C1,FLT3 R834Q,binding,,1 µM,100%
CN(C)c1ncnc(-c2ccc3nc(Nc4cc(CN5CCN(C(=O)CC(F)(F)F)CC5)ccn4)[nH]c3c2)c1Cl,FLT3 D835H,cell-free assay,competition with immobilised ligand,1 µM,42%
C[C@@H](c1ccc(-n2cnc3c(N)ncnc32)cc1)N1CCc2nn(C)c(Cc3ccccc3)c2C1=O,FLT3 N841I,binding,competition with immobilised ligand,0.1 µM,97%
CNC(=O)[C@@H]1CC[C@@H](n2c(-c3ccc4cnccc4c3)nc3ccc(C(=O)NCc4cccc(C(N)=O)c4)cc32)C1,FLT3,binding,competition with immobilised ligand,1 µM,100%
O=C(NCCCN1CCOCC1)c1ccc(Nc2ncc(Cl)c(-c3ccc(Cl)s3)n2)cc1,FLT3 autoinhibited,binding,competition with immobilised ligand,1 µM,5.5%
O=C(Nc1ccc(Oc2ccc(F)cc2)cc1)N1CCc2ncccc2[C@H]1c1ccc(F)cc1,FLT3 autoinhibited,cell-free assay,competition with immobilised ligand,1 µM,100%
N#Cc1ccccc1CSc1nnc2c(n1)[nH]c1ccccc12,FLT3,binding,competition with immobilised ligand,10 µM,84%
CC1CCCN1c1nccc(-c2cnn3ncccc23)n1 (centres unmarked),FLT3,binding,,1 µM,100%
COc1cnc(Nc2cccc(S(N)(=O)=O)c2)nc1N1CCN(c2ccccc2)C(=O)C1,FLT3 D835Y,binding,competition with immobilised ligand,1 µM,66%
c1cncc(-c2cccc(Nc3nccc(NC4CCCCC4)n3)c2)c1,FLT3 D835Y,binding,competition with immobilised ligand,10 µM,1.4%
O=C(c1ccc(Nc2ncc(Cl)c(-c3cc4ccccc4s3)n2)cc1)N1CCC(N2CCCC2)CC1,FLT3 F691L/ITD,binding,competition with immobilised ligand,1 µM,2.7%
CN1CCN(c2ccc(Nc3nccc(-c4cccc([N+](=O)[O-])c4)n3)cc2C(F)(F)F)CC1,FLT3 D835H,binding,,10 µM,1.1%
O=C(c1ccc(Nc2ncc(Cl)c(-c3ccc(Cl)s3)n2)cc1)N1CCC(N2CCCC2)CC1,FLT3 D835H,binding,competition with immobilised ligand,1 µM,2.3%
O=C(Nc1c[nH]nc1C(=O)NC1CCNCC1)c1cc(F)cc(F)c1,FLT3 K663Q,binding,competition with immobilised ligand,1 µM,96%
CCC(=N\O)/C(C)=C/c1ccc(F)cc1,FLT3 autoinhibited,cell-free assay,competition with immobilised ligand,1 µM,86%
CN(C)c1ncc(F)c(-c2cnn3ncccc23)n1,FLT3 autoinhibited,binding,,1 µM,72%
O=C(NCCCC1CCCCC1)c1ccc(CNC(=O)c2cnn(-c3ccccc3)c2C(F)(F)F)cc1,FLT3 D835V/ITD,cell-free assay,competition with immobilised ligand,0.1 µM,100%
O=C(NCCCN1CCOCC1)c1ccc(Nc2nccc(-c3cc4ccccc4s3)n2)cc1,FLT3 D835V/ITD,binding,competition with immobilised ligand,1 µM,12%
NS(=O)(=O)c1cc(NC(=O)C2(c3ccccc3Cl)CC2)ccc1Oc1cccc(Cl)c1,FLT3 K663Q,cell-free assay,competition with immobilised ligand,1 µM,100%
N[C@@H]1CCN(c2nccc(-c3cnn4ncccc34)n2)C1,FLT3 D835Y,binding,,1 µM,97%
C=CC(=O)N1CCC(C(=O)NCC(=O)N2CCN(c3nc(-c4cnc(N)nc4C(F)F)nc(N4CCOCC4)n3)CC2)CC1,FLT3 D835H,binding,competition with immobilised ligand,1 µM,100%
COc1ncc2cc3ccccc3nc2c1C#N,"Receptor-type tyrosine-protein kinase FLT3 (FLT3, Homo sapiens, UniProt P36888, ITD)",cell-free assay,competition with immobilised ligand,5 µM,94%
CN(c1nccc(-c2cnn3ncccc23)n1)C1CC1,FLT3 R834Q,binding,,1 µM,100%
Cc1nc(N2CC[C@@H](O)C2)ncc1-c1cc(C(F)(F)F)cc2[nH]ncc12,FLT3 F691L/ITD,binding,competition with immobilised ligand,1 µM,69%
CN1CCN(c2ccc(Nc3nccc(-c4ccccc4)n3)cc2C(F)(F)F)CC1,FLT3 D835Y,binding,,10 µM,1.3%
O=C(NCC1CCOCC1)c1n[nH]cc1NC(=O)c1c(F)cccc1F,FLT3,binding,competition with immobilised ligand,1 µM,92%
COc1cnc(Nc2cccc(S(N)(=O)=O)c2)nc1N1CCN(c2ccccc2)CC1,FLT3 N841I,binding,competition with immobilised ligand,1 µM,21%
CN(CCCC(F)(F)F)c1nccc(-c2cnn3ncccc23)n1,FLT3 D835Y,binding,,1 µM,76%
O=C1NC(c2ccccn2)Sc2ccccc21 (centres unmarked),FLT3 K663Q,cell-free assay,competition with immobilised ligand,1 µM,82%
CCN1CCN(Cc2ccc(C(=O)Nc3ccc(C)c(Oc4ccc5c(c4)CC(=O)N5)c3)cc2C(F)(F)F)CC1,FLT3 K663Q,binding,competition with immobilised ligand,1 µM,45%
O=C(c1ccc(Nc2nccc(-c3cc4ccccc4s3)n2)cc1)N1CCC(N2CCCC2)CC1,"Receptor-type tyrosine-protein kinase FLT3 (FLT3, Homo sapiens, UniProt P36888, D835V)",binding,competition with immobilised ligand,1 µM,3.1%
O=C(NCc1ncc(C(F)(F)F)cc1Cl)c1ccc2c(c1)C1(CCS(=O)(=O)CC1)[C@H](C1CC1)N2S(=O)(=O)c1ccc(F)cc1,FLT3 R834Q,cell-free assay,competition with immobilised ligand,1 µM,90%
COc1ccnn2ncc(-c3ccnc(N(C)C)n3)c12,FLT3 D835Y,binding,,1 µM,97%
